Calls of active or inactive are those of the source. Residues, ends and D or L forms follow the SMILES beside them.
Tests used:
Homo sapiens [1] = species: Homo sapiens; experiment: Binding affinity to RBC membrane receptor in human RBC assessed as specific binding activity measured as ratio of specifically bound peptide/added peptide by gamma counter
In short: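 1 × 10^8 healthy-donor RBCs incubated in triplicate with four rising concentrations of 125I-peptide (0-560 nM), with or without unlabeled peptide, then washed in HBS (pH 7.4) and gamma-counted. Specific binding (total minus nonspecific) plotted against added peptide; the slope is the specific binding activity. The HABP cutoff is ≥2%.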

Homo sapiens [2] = species: Homo sapiens; experiment: Binding affinity to RBC membrane receptor in 150 uU/mL neuraminidase pretreated human RBC relative to untreated RBC
In short: (§1)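 Human RBCs (60% hematocrit) treated 1 h at 37 °C with neuraminidase (150 μU/mL), chymotrypsin (1 mg/mL) or trypsin (1 mg/mL). Standard radiolabeled-peptide binding then run on treated cells at 20% hematocrit. Binding expressed relative to untreated RBCs set as 100%.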

Homo sapiens [3] = species: Homo sapiens; experiment: Binding affinity to RBC membrane receptor in 1 mg/mL chymotrypsin pretreated human RBC relative to untreated RBC; in short: as §1
Homo sapiens [4] = species: Homo sapiens; experiment: Binding affinity to RBC membrane receptor in 1 mg/mL trypsin pretreated human RBC relative to untreated RBC; in short: as §1
Plasmodium falciparum [5] = experiment: Antiplasmodial activity against Plasmodium falciparum FCB2 assessed as inhibition of merozoite invasion of human erythrocytes at 200 uM after 18 hrs using hydroethidine staining by flow cytometry; type: functional; conditions: FCB2, 18 h
In short: (§2)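 Schizont-synchronized P. falciparum FCB-2 cultures incubated in triplicate with peptide (100 and 200 μM) using normal RBCs or, for the neuraminidase line, neuraminidase-treated RBCs. 37 °C for 18 h under 5% O2, 5% CO2, 90% N2. Cells washed with PBS, hydroethidine-labeled, read by flow cytometry (FL2). Inhibition controls were EGTA- and chloroquine-treated infected RBCs; uninfected RBCs served as invasion control.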

Plasmodium falciparum [6] = experiment: Antiplasmodial activity against Plasmodium falciparum FCB2 assessed as inhibition of merozoite invasion of neuraminidase pretreated human erythrocytes at 200 uM after 18 hrs using hydroethidine staining by flow cytometry; type: functional; in short: as §2
[7] = Binding affinity to RBC membrane receptor in human RBC assessed as dissociation constant by gamma counter
In short: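 Saturation assay: 7.5 × 10^7 human RBCs incubated in triplicate with 125I-peptide over 0-2200 nM, with or without 6 nmol unlabeled peptide. Cells washed in HBS and counted by gamma counter. Kd, Hill coefficient and sites per cell came from Hill analysis.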

Homo sapiens [8] = species: Homo sapiens; experiment: Binding affinity of radio labeled compound to 32 kDa RBC membrane receptor in human RBC cross-linked with bis-(sulfosuccinimidyl)suberate by autoradiography using SDS-PAGE
In short: (§3)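 Radioiodinated peptide (chloramine-T method) incubated with 2.1 × 10^7 human RBCs, then cross-linked with BS3 (1 mg/mL) for 1 h at 4 °C. Reaction stopped with Tris-HCl. Membranes lysed (Tris/NaCl/EDTA/PMSF), mixed with Laemmli buffer, spun 15000g for 15 min, resolved on 12% SDS-PAGE against prestained markers.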

Homo sapiens [9] = species: Homo sapiens; experiment: Binding affinity of radio labeled compound to 25 kDa RBC membrane receptor in human RBC cross-linked with bis-(sulfosuccinimidyl)suberate by autoradiography using SDS-PAGE; in short: as §3
Homo sapiens [10] = species: Homo sapiens; experiment: Binding affinity of radio labeled compound to 22 kDa RBC membrane receptor in human RBC cross-linked with bis-(sulfosuccinimidyl)suberate by autoradiography using SDS-PAGE; in short: as §3
Homo sapiens [11] = species: Homo sapiens; experiment: Binding affinity of radio labeled compound to 20 kDa RBC membrane receptor in human RBC cross-linked with bis-(sulfosuccinimidyl)suberate by autoradiography using SDS-PAGE; in short: as §3
Plasmodium falciparum [12] = experiment: Antiplasmodial activity against Plasmodium falciparum FCB2 assessed as inhibition of merozoite invasion of human erythrocytes at 1.85 mg/mL after 18 hrs using hydroethidine staining by flow cytometry; type: functional; parameters: scale not given: the % may be the effect or the level left; in short: as §2
Plasmodium falciparum [13] = experiment: Antiplasmodial activity against Plasmodium falciparum FCB2 assessed as inhibition of merozoite invasion of human erythrocytes at 0.93 mg/mL after 18 hrs using hydroethidine staining by flow cytometry; type: functional; parameters: scale not given: the % may be the effect or the level left; in short: as §2
Plasmodium falciparum [14] = experiment: Antiplasmodial activity against Plasmodium falciparum FCB2 assessed as inhibition of merozoite invasion of human erythrocytes at 1.9 mg/mL after 18 hrs using hydroethidine staining by flow cytometry; type: functional; parameters: scale not given: the % may be the effect or the level left; in short: as §2

Molecule | Activity (Homo sapiens [1]) | Activity (Homo sapiens [2]) | Activity (Homo sapiens [3]) | Activity (Homo sapiens [4]) | Kd [7] | Activity (Homo sapiens [8]) | Activity (Homo sapiens [9]) | Activity (Homo sapiens [10]) | Activity (Homo sapiens [11]) | inhibition at 200 µM (Plasmodium falciparum [5]) | inhibition at 200 µM (Plasmodium falciparum [6]) | Activity (Plasmodium falciparum [12]) | Activity (Plasmodium falciparum [13]) | Activity (Plasmodium falciparum [14])
CC[C@H](C)[C@H](NC(=O)[C@H](CC(=O)O)NC(=O)[C@H](CC(=O)O)NC(=O)[C@@H](NC(=O)[C@H](Cc1ccc(O)cc1)NC(=O)[C@H](CCCCN)NC(=O)[C@H](CCCCN)NC(=O)[C@@H](NC(=O)[C@H](CC(N)=O)NC(=O)[C@@H](NC(=O)[C@@H](N)CS)[C@@H](C)O)[C@@H](C)CC)[C@@H](C)O)C(=O)N[C@@H](CS)C(=O)N[C@@H](CC(C)C)C(=O)N[C@@H](CO)C(=O)N[C@H](C(=O)N[C@@H](CCCCN)C(=O)N1CCC[C@H]1C(=O)N[C@@H](CCCCN)C(=O)N[C@@H](C)C(=O)N[C@@H](CC(C)C)C(=O)O)[C@@H](C)CC (H-CTNIKKYTDDICLSIKPKAL-OH) | > 2% | 101% | 52.8% | 172% | 870 nM | Active | Active | Active | Active | 52% | 47% | – | – | –
CCN(CC)CCCC(C)Nc1ccnc2cc(Cl)ccc12 (centres undefined) [CHLOROQUINE] | – | – | – | – | – | – | – | – | – | – | – | 97% | 96% | –
O=C(O)CN(CCOCCOCCN(CC(=O)O)CC(=O)O)CC(=O)O [EGTAZIC ACID] | – | – | – | – | – | – | – | – | – | – | – | – | – | 90%
H-KHIVNKIQENFKLNQNKYIH-OH | > 2% | 115% | 132% | 94.1% | 590 nM | – | – | – | – | 51% | 51% | – | – | –
H-KNSQNQHDINKTHHTNNNYD-OH | – | – | – | – | – | – | – | – | – | 37% | 3% | – | – | –
H-LNFTHKTIQQILQQQYKNNT-OH | > 2% | 94.9% | 79.7% | 43% | 850 nM | – | – | – | – | 45% | 47% | – | – | –
H-QEKNTLAQFLYNADIKKYID-OH | > 2% | 110% | 0.01% | 1.01% | – | Active | Active | Active | Active | 38% | 53% | – | – | –
H-QEQNRIYNELQNKIKQIKNV-OH | > 2% | 93% | 102% | 32% | 880 nM | Active | Active | Active | Active | 85% | 88% | – | – | –
H-QNYNQENQEKSKMIDSENEK-OH | – | – | – | – | – | – | – | – | – | 39% | 37% | – | – | –
H-YNKNNIKDIYQQFKNIQQQL-OH | > 2% | 153% | 114% | 87% | 400 nM | Active | Active | Active | Active | 46% | 49% | – | – | –

Second part, led by results:

Activity (Homo sapiens [1]) | Activity (Homo sapiens [2]) | Activity (Homo sapiens [3]) | Activity (Homo sapiens [4]) | Kd [7] | Activity (Homo sapiens [8]) | Activity (Homo sapiens [9]) | Activity (Homo sapiens [10]) | Activity (Homo sapiens [11]) | Molecule | inhibition at 200 µM (Plasmodium falciparum [5]) | inhibition at 200 µM (Plasmodium falciparum [6]) | Activity (Plasmodium falciparum [12]) | Activity (Plasmodium falciparum [13]) | Activity (Plasmodium falciparum [14])
> 2% | 152% | 209% | 79.4% | – | – | – | – | – | CC[C@H](C)[C@H](NC(=O)[C@H](Cc1cnc[nH]1)NC(=O)[C@H](CO)NC(=O)[C@@H]1CCCN1C(=O)[C@H](CCC(N)=O)NC(=O)[C@@H](NC(=O)[C@@H](N)CC(C)C)[C@@H](C)CC)C(=O)N[C@@H](Cc1cnc[nH]1)C(=O)N[C@@H](CC(C)C)C(=O)N[C@@H](Cc1cnc[nH]1)C(=O)N[C@@H](CCCCN)C(=O)N[C@@H](CCSC)C(=O)N[C@@H](CCCCN)C(=O)N[C@@H](CC(C)C)C(=O)N1CCC[C@H]1C(=O)N[C@H](C(=O)N[C@H](C(=O)N[C@@H](CCC(N)=O)C(=O)N[C@@H](CCC(N)=O)C(=O)N[C@@H](CCC(N)=O)C(=O)N[C@@H](Cc1ccc(O)cc1)C(=O)O)[C@H](C)O)[C@@H](C)CC | 48% | 43% | – | – | –
> 2% | 80.7% | 53.3% | 75.2% | – | Active | Active | Active | Active | H-CIQIKKKVDELYNIYDQLFK-OH | 46% | 50% | – | – | –
> 2% | – | – | – | – | – | – | – | – | H-EHTIYTLYQEIKTNLENIEQ-OH | 72% | 71% | – | – | –
> 2% | – | – | – | – | – | – | – | – | H-FKQILELKEKEHYITNKHTY-OH | 46% | 47% | – | – | –
> 2% | 129% | 60.1% | 15.2% | 750 nM | – | – | – | – | H-KIMQNIQQTTNRLKINIKKIY-OH | 54% | 46% | – | – | –
> 2% | 166% | 31.4% | 24.9% | 1200 nM | – | – | – | – | H-LFDYTHLWDNAQFTRTKENI-OH | 50% | 58% | – | – | –
> 2% | 92.2% | 22.5% | 43.9% | 850 nM | – | – | – | – | H-LNTILHRNEQTKNATRSYNM-OH | 47% | 46% | – | – | –
> 2% | – | – | – | – | – | – | – | – | H-LPEHIKQKSVSELNIYMKQI-OH | 41% | 42% | – | – | –
> 2% | 200% | 93.2% | 93% | – | – | – | – | – | H-MLSIFQDTKYGKHKNQQILS-OH | 52% | 42% | – | – | –
< 2% | – | – | – | – | – | – | – | – | H-NEEENEMGYGITNKRKNSET-OH | 43% | 40% | – | – | –
> 2% | 94.3% | 169% | 220% | – | – | – | – | – | H-NILMDEIENYVKKYTESNRI-OH | 46% | 49% | – | – | –
> 2% | 89.5% | 135% | 55.5% | – | – | – | – | – | H-NTTETQLNHIKQNINHFKYF-OH | 97% | 97% | – | – | –
> 2% | 128% | 288% | 0.03% | 590 nM | Active | Active | Active | Active | H-QIYKNELKDRIKETQTKINL-OH | 47% | 49% | – | – | –
> 2% | 312% | 26.3% | 16.7% | 480 nM | – | – | – | – | H-YDKLNEHVINNLYTKSKDSL-OH | 43% | 39% | – | – | –

From ChEMBL document CHEMBL1250450, “Well-defined regions of the Plasmodium falciparum reticulocyte binding protein homologue 4 mediate interaction with red blood cell membrane” (J Med Chem, 2010)
